A short description of data set [1]: Cytotoxicity against mouse primary mesangial cells assessed as reduction in cell viability after 48 hrs by MTT assay. It is filed as toxicity. Background: Tetrazolium dyes change colour on reduction, which living cells bring about.
A short description of data set [2]: Cytotoxicity against human CA46 cells assessed as reduction in cell viability after 48 hrs by MTT assay. It is filed as functional, cell-based. The settings on record: CA46, 48 h.
The nature of data set [3]: Cytotoxicity against human Raji cells assessed as reduction in cell viability after 48 hrs by MTT assay. Format: functional, cell-based.
Data set [4] is described as follows: Cytotoxicity against human A549 cells assessed as reduction in cell viability after 48 hrs by MTT assay. Format: functional, cell-based. The settings on record: A549, 48 h.
A short description of data set [5]: Cytotoxicity against human HeLa cells assessed as reduction in cell viability after 48 hrs by MTT assay. It is filed as functional, cell-based.
Data set [6] is described as follows: Binding affinity to 5'-Pu22-3' c-myc G-quadruplex DNA (unknown origin) assessed as maintainance of parallel c-myc G-quadruplex conformation at 2 equiv after 6 hrs in presence of KCl by CD-spectroscopic analysis. The method, boiled down: (§1)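 Pu22 at 3 μM final in 10 mM Tris-HCl buffer with ligand at 2 equiv, with 100 mM KCl or without KCl; heated 95 °C 5 min, slowly cooled, held ≥6 h; CD spectra 230–330 nm, 1 mm quartz cell, 1 nm bandwidth and step, 0.5 s/point, average of two scans.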

The nature of data set [7]: Binding affinity to biotinylated 5'-Pu22-3'-labelled c-myc G-quadruplex DNA (unknown origin) after 240 secs by SPR assay. The procedure, abridged: (§2)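 SPR: biotinylated Pu22 and biotinylated duplex folded in 50 mM Tris-HCl pH 7.4, 150 mM KCl, 0.005% Tween20, captured (~1000 RU) on separate flow cells with a blank reference; ligand 0.0625–10 μM in running buffer, 240 s association then 240 s dissociation at 25 °C; equilibrium KD derived.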
Background: SPR reads the build-up and loss of mass on a sensor chip optically.

Data set [8] is described as follows: Binding affinity to 5'-FPu22T-3'-labelled c-myc G-quadruplex DNA (unknown origin) assessed as change in melting temperature at 2 uM in presence ds26 DNA of by FRET assay. The method, boiled down:
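FRET melting of 0.4 μM labelled FPu22T with ligand 2.0 μM, alone or with 10-fold (4 μM), 50-fold (20 μM) or 100-fold (40 μM) excess unlabelled duplex ds26 as competitor; Tris-HCl 10 mM pH 7.4 with 10 or 60 mM KCl; ex 470/em 530 nm read every 1 °C from 37–99 °C, 30 s hold; ΔTm = Tm(DNA+ligand) − Tm(DNA).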

The nature of data set [9]: Binding affinity to F10T duplex DNA (unknown origin) assessed as change in melting temperature by FRET assay. The procedure, abridged:
(§3)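 Fluorescence melting on real-time PCR instrument; 0.4 μM labelled oligonucleotide (FPu22T or duplex-forming F10T), ligand 2.0 μM, in 10 mM Tris-HCl pH 7.4 with 10 or 60 mM KCl; ex 470/em 530 nm at 1 °C steps over 37–99 °C, 30 s equilibration each; ΔTm = Tm(DNA+ligand) − Tm(DNA).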

A short description of data set [10]: Binding affinity to 5'-FPu22T-3'-labelled c-myc G-quadruplex DNA (unknown origin) assessed as change in melting temperature by FRET assay. The procedure, abridged:
as §3

Data set [11] can be described thus: Binding affinity to 5'-Pu22-3' c-myc G-quadruplex DNA (unknown origin) assessed as induction of parallel c-myc G-quadruplex conformation at 2 equiv after 6 hrs in absence of KCl by CD-spectroscopic analysis. The procedure, abridged:
as §1

A short description of data set [12]: Selectivity ratio of Kd for double stranded DNA (unknown origin) to Kd for biotinylated 5'-Pu22-3'-labelled c-myc G-quadruplex DNA.
Data set [13] is described as follows: Binding affinity to biotinylated double stranded DNA (unknown origin) after 240 secs by SPR assay. The procedure, abridged:
as §2

Data set [14] can be described thus: Drug uptake in human HeLa cells at 10 uM after 48 hrs.

Active and inactive are the calls of the source. The rule behind the calls is not given here.

The source of these data is ChEMBL document CHEMBL3865800, “Design, synthesis and biological evaluation of 4-anilinoquinazoline derivatives as new c-myc G-quadruplex ligands” (Eur J Med Chem, 2016).

What is called IC50 is the concentration that gives 50% inhibition. In general, Kd refers to the constant that tells how readily two partners part at equilibrium. As a reminder, the ΔTm is the change in melting temperature against a reference sample.

On to `CN(C)CCNCCC(=O)Nc1ccc(Nc2nc(-c3ccccc3NC(=O)CCNCCN(C)C)nc3ccccc23)cc1`, for which the IC50 at 48 h in data set [1] was > 50 µM. The IC50 was 28.2 µM in data set [2], > 50 µM in data set [3], > 50 µM in [4] and > 50 µM in data set [5]. Further, the result in [6], in data set [8] and in [11] was Active. Moreover, the Kd in data set [7] was determined as 0.14 µM. Moreover, the thermal shift (ΔTm) is 0.8 °C in data set [9] and 19.4 °C in data set [10].
As for `CN1CCN(CCC(=O)Nc2ccc(Nc3nc(-c4ccccc4NC(=O)CCN4CCN(C)CC4)nc4ccccc34)cc2)CC1`, the IC50 at 48 h in data set [1] is > 50 µM. For the same molecule, the half-maximal inhibitory concentration (IC50) in data set [2] is 19.5 µM; in data set [3], 27.8 µM; in [4], > 50 µM; in data set [5], 20.1 µM. Besides, the result in data set [6], in data set [8] and in data set [11] was Active. For the same molecule, the equilibrium dissociation constant (Kd) in [7] is 0.4 µM. In addition, the ΔTm is 0.3 °C in data set [9] and 13.2 °C in data set [10].
`CCN(CC)CCNCCC(=O)Nc1ccc(Nc2nc(-c3ccccc3NC(=O)CCNCCN(CC)CC)nc3ccccc23)cc1`: the half-maximal inhibitory concentration (IC50) at 48 h in data set [1] is > 50 µM. Besides, the IC50 in data set [2], in data set [3], in data set [4] and in [5] was > 50 µM in each case. The outcome in data set [6], in data set [8] and in data set [11] was Active. In addition, the Kd in data set [7] was found to be 0.21 µM. In addition, the ΔTm in [9] is 0.6 °C; in data set [10], 18 °C.
Take `O=C(CN1CCCC1)Nc1ccc(Nc2nc(-c3ccccc3NC(=O)CN3CCCC3)nc3ccccc23)cc1`: in [1], the IC50 at 48 h was 16.5 µM. In addition, the concentration for half-maximal inhibition (IC50) in [2] is 1.8 µM; in [3], 1.9 µM; in data set [4] it was 18.7 µM; in data set [5], 2.9 µM. For the same molecule, the result in [6], in [8] and in [11] was Active. In addition, in data set [12], the Selectivity ratio is > 62.5. The Kd in [13] is > 10 µM; in [7], 0.16 µM. Besides, the ΔTm in data set [9] came out at 0.6 °C; in data set [10] it was 13.3 °C. The Drug uptake result in data set [14] is on record as “Active”.
With `O=C(CCN1CCCCC1)Nc1ccc(Nc2nc(-c3ccccc3NC(=O)CCN3CCCCC3)nc3ccccc23)cc1`, the IC50 at 48 h in data set [1] worked out at 6.3 µM. Also, the IC50 was 4.5 µM in data set [2], 1.3 µM in data set [3], 7.5 µM in data set [4] and 7.4 µM in data set [5]. Besides, the outcome in data set [6], in data set [8] and in data set [11] was Active. Besides, in data set [12], the Selectivity ratio is > 45.4. Further, the Kd is > 10 µM in data set [13] and 0.22 µM in data set [7]. In addition, the thermal shift (ΔTm) amounted to 1.4 °C in [9] and 17.9 °C in data set [10].
As to `CCN(CC)CCC(=O)Nc1ccc(Nc2nc(N(CC)CC)nc3ccccc23)cc1`, the IC50 at 48 h in data set [1] came out at 6.4 µM. Also, the IC50 in [2] amounted to 10.3 µM; in [3], 5.1 µM; in [4], 6.1 µM; in [5], 6.3 µM. The Selectivity ratio in data set [12] was > 6.1. Also, the equilibrium dissociation constant (Kd) is > 10 µM in data set [13] and 1.64 µM in data set [7]. Further, the result in data set [8] was Active. Moreover, the ΔTm was found to be 0.2 °C in [9] and 12.2 °C in data set [10].
As to `O=C(CCCN1CCCC1)Nc1ccc(Nc2nc(-c3ccccc3NC(=O)CCCN3CCCC3)nc3ccccc23)cc1`, the half-inhibitory concentration (IC50) at 48 h in data set [1] was > 50 µM. For the same molecule, the half-maximal inhibitory concentration (IC50) in data set [2] is 13.7 µM; in [3], 31.6 µM; in data set [4] it was 27.2 µM; in [5] it was 22.4 µM. Further, the Selectivity ratio in data set [12] is > 18.2. Also, the Kd in data set [13] is > 10 µM; in [7], 0.55 µM. The result in [8] was Active. Also, the thermal shift (ΔTm) in data set [9] came to 0.8 °C; in [10], 12.6 °C.
In the case of `O=C(CCN1CCCC1)Nc1ccc(Nc2nc(-c3ccccc3NC(=O)CCN3CCCC3)nc3ccccc23)cc1`, the concentration for half-maximal inhibition (IC50) at 48 h in [1] worked out at 23.3 µM. Besides, the IC50 came to 7.2 µM in data set [2], 4 µM in data set [3], 26.6 µM in data set [4] and 7 µM in data set [5]. The outcome in [6], in [8] and in data set [11] was Active. Moreover, in data set [12], the Selectivity ratio was > 50. Further, the results for the dissociation constant Kd in data set [13] and in data set [7] were > 10 µM and 0.2 µM, respectively. Moreover, the shift in melting temperature (ΔTm) in data set [9] was found to be 0.9 °C; in data set [10] it was 14.2 °C. The Drug uptake entry in data set [14] is recorded as “Active”.
